This passage reports K app and IC50 results from ChEMBL document CHEMBL1134414, “Synthesis, antitumor cytotoxicity, and DNA-binding of novel N-5,2-di(omega-aminoalkyl)-2,6-dihydropyrazolo[3,4,5-kl]acridine-5-carboxamides” (J Med Chem, 2001).

The first experiment concerns Nucleic Acid. Briefly: Apparent equilibrium constant for binding to calf thymus DNA by competitive displacement fluorometric assay. The following applies: Bos taurus. Type of experiment: functional.
Regarding `O=C1c2c(O)ccc(O)c2C(=O)c2c(NCCNCCO)ccc(NCCNCCO)c21`, the K app came to 3.41e+08 M⁻¹.

In another experiment the test system is HT-29. Put plainly: Concentration required to inhibit cell growth by 50% in vitro against Human colon adenocarcinoma cell line. Type of experiment: functional, cell-based.
Conditions: not given
The gist of the method: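 HT29 cells seeded at 2.5×10^4 cells/mL and exposed to drug continuously for 144 h. Assays run in triplicate.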
For `CN(C)CCN1Nc2c3ccccc3nc3c(C(=O)NCCNCCO)ccc1c23`, the IC50 – broadly, the concentration that inhibits the measured activity by half – worked out at 560 nM. Still for that read-out and setting: under `COc1ccc2c(c1)-c1nn(CCN3CCCC3)c3ccc(C(=O)NCCN(C)C)c(c13)N2` stands 400 nM; under `CN(C)CCCN1Nc2c3ccccc3nc3c(C(=O)NCCN(C)C)ccc1c23`, 250 nM; under `O=C(NCCNCCO)c1ccc2c3c(c4ccccc4nc13)NN2CCN1CCCCC1`, 560 nM. On the same count and under the same terms, under `CN(C)CCNC(=O)c1ccc2c3c(c4ccccc4nc13)NN2CCN(C)C` stands 210 nM; under `CN(C)CCNC(=O)c1ccc2c3c(c4cc(N)ccc4nc13)NN2CCN(C)C`, 910 nM.

On to `CN(C)CCNC(=O)c1ccc2c3c(c4cc(O)ccc4nc13)NN2CCN(C)C`, for which the IC50 worked out at 600 nM. Consider `CN(C)CCNC(=O)c1ccc2c3c(c4cc(O)ccc4nc13)NN2CCN1CCCC1`, for which the IC50 was determined as 910 nM.

For the molecule `O=C(NCCNCCO)c1ccc2c3c(c4ccccc4nc13)NN2CCN1CCCC1`, the IC50 came out at 1700 nM. Compared with the last molecule, the IC50 is about 1.9-fold higher. On the same count and under the same terms, the same measure for `CN(C)CCNC(=O)c1ccc2c3c(c4cc([N+](=O)[O-])ccc4nc13)NN2CCN1CCCCC1`: 31 nM; for `CN(C)CCCN1Nc2c3cc(O)ccc3nc3c(C(=O)NCCN(C)C)ccc1c23`: 1800 nM; for `COc1ccc2c(c1)-c1nn(CCN(C)C)c3ccc(C(=O)NCCN(C)C)c(c13)N2`: 120 nM. Same read-out and setting: under `COc1ccc2c(c1)-c1nn(CCCN(C)C)c3ccc(C(=O)NCCN(C)C)c(c13)N2` stands 490 nM; under `CN(C)CCNC(=O)c1ccc2c3c(c4cc([N+](=O)[O-])ccc4nc13)NN2CCN1CCCC1`, 360 nM; under `CN(C)CCNC(=O)c1ccc2c3c(c4cc(N)ccc4nc13)NN2CCN1CCCCC1`, 170 nM. `CN(C)CCNC(=O)c1ccc2c3c(c4cc(O)ccc4nc13)NN2CCN1CCCCC1`: the IC50 amounted to 630 nM. The same measure, in the same setting: the same measure for `CN(C)CCNC(=O)c1ccc2c3c(c4ccccc4nc13)NN2CCN1CCCC1`: 190 nM; for `COc1ccc2c(c1)-c1nn(CCN3CCCCC3)c3ccc(C(=O)NCCN(C)C)c(c13)N2`: 260 nM; for `CN(C)CCNC(=O)c1ccc2c3c(c4ccccc4nc13)NN2CCN1CCCCC1`: 210 nM. Same read-out and setting: under `CCN(CC)CCNC(=O)c1ccc2c3c(c4ccccc4nc13)NN2CCN(CC)CC` stands 410 nM; under `CN(C)CCCNC(=O)c1ccc2c3c(c4ccccc4nc13)NN2CCN(C)C`, 600 nM. Same read-out and setting: under `CN(C)CCN1Nc2c3ccccc3nc3c(C(=O)NCCN)ccc1c23` stands 300 nM; under `CN(C)CCCNC(=O)c1ccc2c3c(c4ccccc4nc13)NN2CCCN(C)C`, 2300 nM; under `CN(C)CCNC(=O)c1ccc2c3c(c4cc([N+](=O)[O-])ccc4nc13)NN2CCN(C)C`, 3.9 nM. The molecule `O=C(NCCN1CCCCC1)c1ccc2c3c(c4ccccc4nc13)NN2CCN1CCCCC1` had an IC50 of 450 nM. Against the preceding molecule, the IC50 is about 120-fold higher.
